ChEMBL document CHEMBL4020714, “Design, synthesis, and evaluation of curcumin derivatives as Nrf2 activators and cytoprotectors against oxidative death” (Eur J Med Chem, 2017)
Calls of active or inactive are those of the source. The calls are words filed in the database; no cut-off is given here.

Experiments:
Type in all cases: cell-based
[1] = target: T1, Nuclear factor erythroid 2-related factor 2 (Homo sapiens) (UniProt Q16236); assay: Activation of Nrf2 in human HepG2 cells assessed as increase in nuclear Nrf2 expression level at 5 uM after 12 hrs by Western blot analysis
T1 sequence (whole entry): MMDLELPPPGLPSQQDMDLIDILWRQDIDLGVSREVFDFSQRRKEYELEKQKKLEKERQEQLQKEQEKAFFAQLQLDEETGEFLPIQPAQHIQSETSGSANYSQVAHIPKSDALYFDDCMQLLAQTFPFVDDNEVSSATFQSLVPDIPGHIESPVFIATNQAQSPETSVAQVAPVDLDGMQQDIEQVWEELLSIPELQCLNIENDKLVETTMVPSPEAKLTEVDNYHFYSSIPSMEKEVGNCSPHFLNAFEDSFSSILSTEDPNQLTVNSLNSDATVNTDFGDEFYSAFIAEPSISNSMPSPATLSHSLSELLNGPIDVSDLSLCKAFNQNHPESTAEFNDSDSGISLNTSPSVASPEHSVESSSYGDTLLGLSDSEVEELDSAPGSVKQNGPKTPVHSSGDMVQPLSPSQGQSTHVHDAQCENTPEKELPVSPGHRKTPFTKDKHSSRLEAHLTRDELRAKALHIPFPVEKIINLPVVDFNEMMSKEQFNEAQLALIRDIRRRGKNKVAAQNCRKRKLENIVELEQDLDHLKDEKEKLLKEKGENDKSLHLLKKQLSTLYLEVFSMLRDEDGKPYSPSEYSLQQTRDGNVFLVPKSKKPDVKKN
Procedure, shortened: (§1)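 HepG2 cells (2×10^6/well) treated at the indicated concentrations and times. Whole-cell lysates, or nuclear and cytoplasmic fractions, are prepared and quantified by BCA. Samples are run at 40 μg/lane on 12% SDS-PAGE, transferred to nitrocellulose, probed with specific antibodies and HRP secondary (1/5000), and detected by ECL. Where used, LY294002 (15 μM), SP600125 (25 μM) or DTT (400 μM) is added 1 h before compound.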

[2] = target: T1, Nuclear factor erythroid 2-related factor 2 (Homo sapiens); assay: (§2) Activation of Nrf2 in human HepG2 cells assessed as cytoprotection against t-BHP-induced oxidative cell death at 5 uM incubated for 24 hrs followed by compound removal with subsequent incubation with 900 uM of t-BHP for 6 hrs by MTT assay
Procedure, shortened: (§3)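 HepG2 cells (5×10^3/well) seeded and grown 24 h in 1640 medium with 10% FBS at 37 °C and 5% CO2. Compound is added for 24 h, then removed, and cells are challenged with 900 μM t-BHP for 6 h at 37 °C. MTT (0.5 mg/mL) is added for 4 h, formazan dissolved in DMSO, and absorbance read at 570 nm. Where used, inhibitors are added 1 h before compound. Mean ± SD of three independent experiments.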

[3] = target: T1, Nuclear factor erythroid 2-related factor 2 (Homo sapiens); assay: as §2, with “6 hrs in presence of 3 uM HO-1 inhibitor ZnPP for 1 hr prior to compound treatment by MTT” for “6 hrs by MTT”; procedure, shortened: as §3
[4] = target: T1, Nuclear factor erythroid 2-related factor 2 (Homo sapiens); assay: Activation of Nrf2 in human HepG2 cells assessed as increase in GCLM expression level at 5 uM in presence of 25 uM JNK inhibitor SP600125 for 1 hr prior to compound treatment by Western blot analysis; procedure, shortened: as §1

Structure (SMILES): CC(C)(C(=O)/C=C/c1ccc(O)c(O)c1)C(=O)/C=C/c1ccc(O)c(O)c1
- Activity [1]: inactive
- Activity [2]: Active
- Activity [3]: inactive
- Activity [4]: inactive
